Laboratory results as given in ChEMBL document CHEMBL2331322, “Synthesis and antimicrobial activity of some new benzo and naphthonitrile derivatives” (2013).
In brackets after ≈: the same amount, converted by molar mass.

Assays:
Assay type in all cases: functional
Bacillus subtilis [1] = experiment: Antimicrobial activity against Bacillus subtilis at 1 mg/mL after 24 hrs by agar disc diffusion method; settings: read-out: DIZ
How it was run: (§1)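 Sterile 5 mm filter paper disks were impregnated with test solution in DMF (1 mg/mL) and placed on agar plates seeded with the test organism, in triplicate. Bacteria were incubated at 37 °C for 24 h and fungi for […] (so in the source). The read-out was the average inhibition zone diameter around the disks, in mm.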

Botrytis fabae [2] = experiment: Antimicrobial activity against Botrytis fabae after 48 hrs by microdilution susceptibility test
How it was run: (§2)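 MIC was determined by broth microdilution, using Müller–Hinton broth for bacteria and Sabouraud liquid medium for fungi. Stocks were made in DMF and serially diluted twofold. Wells were inoculated at 10⁶ CFU/mL and plates incubated at 36 °C for 24–48 h, with controls included. Only compounds giving agar-diffusion zones >14 mm were tested.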

Fusarium oxysporum [3] = experiment: Antimicrobial activity against Fusarium oxysporum after 48 hrs by microdilution susceptibility test; how it was run: as §2
Pseudomonas aeruginosa [4] = experiment: Antimicrobial activity against Pseudomonas aeruginosa after 24 hrs by microdilution susceptibility test; how it was run: as §2
Escherichia coli [5] = experiment: Antimicrobial activity against Escherichia coli after 24 hrs by microdilution susceptibility test; how it was run: as §2
Bacillus subtilis [6] = experiment: Antimicrobial activity against Bacillus subtilis after 24 hrs by microdilution susceptibility test; how it was run: as §2
Bacillus thuringiensis [7] = experiment: Antimicrobial activity against Bacillus thuringiensis after 24 hrs by microdilution susceptibility test; how it was run: as §2
Botrytis fabae [8] = experiment: Antimicrobial activity against Botrytis fabae at 1 mg/mL […] by agar disc diffusion method; settings: read-out: DIZ
Fusarium oxysporum [9] = experiment: Antimicrobial activity against Fusarium oxysporum at 1 mg/mL after 48 hrs by agar disc diffusion method; settings: read-out: DIZ; how it was run: as §1
Pseudomonas aeruginosa [10] = experiment: Antimicrobial activity against Pseudomonas aeruginosa at 1 mg/mL after 24 hrs by agar disc diffusion method; settings: read-out: DIZ; how it was run: as §1
Escherichia coli [11] = experiment: Antimicrobial activity against Escherichia coli at 1 mg/mL after 24 hrs by agar disc diffusion method; settings: read-out: DIZ; how it was run: as §1
Bacillus thuringiensis [12] = experiment: Antimicrobial activity against Bacillus thuringiensis at 1 mg/mL after 24 hrs by agar disc diffusion method; settings: read-out: DIZ; how it was run: as §1

| MIC (Botrytis fabae [2]) [µg/mL] | MIC (Fusarium oxysporum [3]) [µg/mL] | MIC (Pseudomonas aeruginosa [4]) [µg/mL] | MIC (Escherichia coli [5]) [µg/mL] | MIC (Bacillus subtilis [6]) [µg/mL] | MIC (Bacillus thuringiensis [7]) [µg/mL] | SMILES | zone of inhibition at 1000 µg/mL (Bacillus subtilis [1]) [mm] | MBC (Escherichia coli [5]) [µg/mL] | MBC (Bacillus subtilis [6]) [µg/mL] | zone of inhibition at 1000 µg/mL (Botrytis fabae [8]) [mm] | zone of inhibition at 1000 µg/mL (Fusarium oxysporum [9]) [mm] | zone of inhibition at 1000 µg/mL (Pseudomonas aeruginosa [10]) [mm] | zone of inhibition at 1000 µg/mL (Escherichia coli [11]) [mm] | zone of inhibition at 1000 µg/mL (Bacillus thuringiensis [12]) [mm] |
| --- | --- | --- | --- | --- | --- | --- | --- | --- | --- | --- | --- | --- | --- | --- |
| 100 (≈ 384 µM) | 50 (≈ 192 µM) | 100 (≈ 384 µM) | 100 (≈ 384 µM) | 100 (≈ 384 µM) | 100 (≈ 384 µM) | COc1ccc(/C=C(\C#N)c2ccccc2C#N)cc1 | 26 | 200 (≈ 768 µM) | 100 (≈ 384 µM) | 25 | 20 | 26 | 19 | 18 |
| 100 (≈ 312 µM) | 100 (≈ 312 µM) | 100 (≈ 312 µM) | 100 (≈ 312 µM) | 100 (≈ 312 µM) | 100 (≈ 312 µM) | COc1cc(/C=C(\C#N)c2ccccc2C#N)cc(OC)c1OC | 20 | 200 (≈ 624 µM) | 200 (≈ 624 µM) | 20 | 19 | 18 | 16 | 15 |
